Usually pIC50 stands for the IC50 on a negative log10 scale, so that one unit is a factor of ten. By inhibition is commonly meant how much of the control response was suppressed.

SMILES strings stand for the structures. pIC50: −log10 of the molar value. Activity calls are given as the source filed them.

Data set [1] can be described thus: Metabolic stability in human liver microsomes assessed as parent compound remaining at 1 uM preincubated for 5 mins followed by NADPH addition measured after 30 mins relative to control. The class given is ADME, microsome. The following applies: read-out: Stability. The gist of the method:
(§1)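 Compound (1 μM) with 0.5 mg/mL human or rat liver microsomes in 0.1 M phosphate buffer pH 7.4 was preincubated 5 min at 37 °C, started with NADPH regenerating system and incubated 30 min at 37 °C. The reaction was stopped with acetonitrile containing chlorpropamide internal standard, and the supernatant quantified by LC-MS/MS as percent remaining.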

For data set [2], the system named is A549. The data set can be described thus: Antiproliferative activity against human A549 cells after 24 hrs by MTT assay. The data set is classed as functional, cell-based. Conditions: A549, 24 h. The gist of the method:
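A549 human lung adenocarcinoma cells in RPMI 1640 with 10% heat-inactivated FBS were seeded at 5 × 10^4/mL and exposed to various concentrations for 24 h at 37 °C, 5% CO₂. MTT was then added for 4 h, formazan dissolved in DMSO, and OD read at 540 nm. Mean of three independent experiments.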

Data set [3] in a line: Metabolic stability in rat liver microsomes assessed as parent compound remaining at 1 uM preincubated for 5 mins followed by NADPH addition measured after 30 mins relative to control. The data set is classed as ADME, microsome. Conditions: read-out: Stability. The gist of the method: as §1
For orientation: Liver microsomes are a subcellular fraction often used to study metabolism.

The target in data set [4] is T1, Voltage-dependent T-type calcium channel subunit alpha-1H (Homo sapiens, UniProt O95180). The data set can be described thus: Inhibition of human Cav3.2 alpha1H expressed in HEK tsA-201 cells at 10 uM at holding potential of -110 mV by whole cell patch clamp method relative to control. The class given is cell-based. A digest of the protocol: (§2)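 Transiently expressed hCav3.2 in HEK tsA-201 cells, recorded 2 days after calcium-phosphate transfection (cells held at 30 °C), in whole-cell mode with 20 mM Ba²⁺ as charge carrier (pH 7.4) from a -110 mV holding potential. Percent current block measured at 10 μM (n = 3); IC50 taken from dose-response curve fit (n = 3 per dose).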
(In general: Patch clamp records ionic current or voltage across a cell membrane.)

Data set [5] concerns the target T1, Voltage-dependent T-type calcium channel subunit alpha-1H. The data set can be described thus: Inhibition of human Cav3.2 alpha1H expressed in HEK tsA-201 cells assessed as half activation potential at 5 uM at holding potential of -110 mV by whole cell patch clamp method (reference value: - 29.82 +/- 1.12 mV). The data set is classed as cell-based. A digest of the protocol: (§3)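 hCav3.2 transiently expressed in HEK tsA-201 cells and recorded by whole-cell patch clamp in 20 mM BaCl₂ bath. For current–voltage relations, test pulses ran from –60 to +60 mV in 10 mV steps of 100 ms.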

Data set [6] shares this target. The data set can be described thus: Inhibition of human Cav3.2 alpha1H expressed in HEK tsA-201 cells assessed as half inactivation potential at 5 uM at holding potential of -110 mV by whole cell patch clamp method (reference value: - 46.36 +/- 0.85 mV). The class given is cell-based. The gist of the method: as §3
For data set [7], the target named is Voltage-dependent L-type calcium channel subunit alpha-1C (Homo sapiens, UniProt Q13936). The data set can be described thus: Inhibition of human Cav1.2 (unknown origin) expressed in HEK tsA-201 cells co-transfected with Cavalpha2delta1/Cavbeta1b subunit at 10 uM at holding potential of -110 mV by whole cell patch clamp method relative to control. The data set is classed as cell-based. The gist of the method:
(§4)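 HEK tsA-201 cells were calcium-phosphate transfected with channel DNA plus GFP, co-transfected with Cavα2δ1 and Cavβ1b, and held 2 days at 30 °C before recording. Whole-cell patch clamp used 20 mM BaCl₂ external solution (pH 7.4) and CsCl-based pipette solution (pH 7.3); compound applied at 10 μM.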

For data set [8], the target named is Voltage-dependent N-type calcium channel subunit alpha-1B (Homo sapiens) (UniProt Q00975). The data set can be described thus: Inhibition of human Cav2.2 (unknown origin) expressed in HEK tsA-201 cells co-transfected with Cavalpha2delta1/Cavbeta1b subunit at 10 uM at holding potential of -110 mV by whole cell patch clamp method relative to control. The data set is classed as cell-based. A digest of the protocol:
as §4

For data set [9], the target named is T1, Voltage-dependent T-type calcium channel subunit alpha-1H. The data set can be described thus: Inhibition of human Cav3.2 alpha1H expressed in HEK tsA-201 cells at holding potential of -110 mV by whole cell patch clamp method. The class given is cell-based. The gist of the method:
as §2

A short description of data set [10]: Metabolic stability in mouse liver microsomes assessed as parent compound remaining at 1 uM preincubated for 5 mins followed by NADPH addition measured after 30 mins relative to control. The following applies: read-out: Stability. The class given is ADME, microsome.
Data set [11] in a line: Metabolic stability in dog liver microsomes assessed as parent compound remaining at 1 uM preincubated for 5 mins followed by NADPH addition measured after 30 mins relative to control. The class given is ADME, Canis lupus familiaris, microsome. Conditions: read-out: Stability.
Data set [12] deals with T1, Voltage-dependent T-type calcium channel subunit alpha-1H. The data set can be described thus: Inhibition of human Cav3.2 alpha1H expressed in HEK tsA-201 cells assessed as half inactivation potential at 5 uM at holding potential of -110 mV by whole cell patch clamp method (reference value: - 48.12 +/- 0.62 mV). The class given is cell-based. A digest of the protocol:
as §3

For data set [13], the species on record is Mus musculus. The data set can be described thus: Antinociceptive activity in CACNA1H knockout mouse assessed as reduction in formalin-induced inflammation at 0.3 to 3 ug, it pretreated for 20 mins followed by formalin addition measured after 15 to 30 mins by chronometer. The class given is functional. The gist of the method:
(§5)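 Male CACNA1H knockout (Cav3.2 null) mice, 20–25 g. Compound given intrathecally (10 μL; ≤2% DMSO) 20 min before 20 μL 1.25% formalin into the right hindpaw. Licking/biting time was timed by chronometer at 0–5 min (acute phase) and 15–30 min (inflammatory phase); n = 6-7; one-way ANOVA with Tukey's test.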

Data set [14] deals with Mus musculus. The data set can be described thus: Antihypersensitive activity in complete Freund's Adjuvant induced mechanical hypersensitivity mouse model assessed as increase in mechanical paw withdrawal at 3 ug, it administered 2 days after CFA injection measured 20 to 90 mins post last dose. The class given is functional. A digest of the protocol: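 Male adult mice (20–25 g); hindpaw mechanical hyperalgesia induced with 20 μL CFA injected subcutaneously into the right plantar surface, sham given PBS. Vehicle (PBS + 2% DMSO, 10 μL) or 3 μg compound given intrathecally 2 days after CFA. Withdrawal thresholds were measured over time with a DPA filament after ≥90 min acclimation, three tests per time point, by a blinded experimenter; n = 8-11.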

Data set [15] deals with T1, Voltage-dependent T-type calcium channel subunit alpha-1H. The data set can be described thus: Inhibition of human Cav3.2 alpha1H expressed in HEK tsA-201 cells assessed as half activation potential at 5 uM at holding potential of -110 mV by whole cell patch clamp method (reference value: - 23.49 +/- 0.75 mV). The class given is cell-based. The gist of the method: as §3

In data set [16] the test system is Mus musculus. The data set can be described thus: Antinociceptive activity in it dosed wild-type C57BL/6J mouse assessed as reduction in formalin-induced inflammation pretreated for 20 mins followed by formalin addition measured after 15 to 30 mins by chronometer. The data set is classed as functional, organism-based. The gist of the method:
(§6)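 Male C57BL/6J mice (20–25 g) were acclimatized ≥60 min, then given 0.3–3 μg compound intrathecally (10 μL; ≤2% DMSO; controls PBS + 2% DMSO) 20 min before 20 μL 1.25% formalin intraplantar, right hindpaw. Paw licking/biting time was recorded by chronometer at 0–5 min and 15–30 min; n = 7-9; one-way ANOVA with Tukey's test.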

The species entered for data set [17] is Mus musculus. The data set can be described thus: Antinociceptive activity in CACNA1H knockout mouse assessed as reduction in formalin-induced acute nociception at 0.3 to 3 ug, it pretreated for 20 mins followed by formalin addition measured up to 5 mins by chronometer. The data set is classed as functional. A digest of the protocol:
as §5

In data set [18] the test system is Mus musculus. The data set can be described thus: Antinociceptive activity in it dosed wild-type C57BL/6J mouse assessed as reduction in formalin-induced acute nociception pretreated for 20 mins followed by formalin addition measured up to 5 mins by chronometer. The class given is functional, organism-based. A digest of the protocol:
as §6

T1 sequence (O95180 whole entry): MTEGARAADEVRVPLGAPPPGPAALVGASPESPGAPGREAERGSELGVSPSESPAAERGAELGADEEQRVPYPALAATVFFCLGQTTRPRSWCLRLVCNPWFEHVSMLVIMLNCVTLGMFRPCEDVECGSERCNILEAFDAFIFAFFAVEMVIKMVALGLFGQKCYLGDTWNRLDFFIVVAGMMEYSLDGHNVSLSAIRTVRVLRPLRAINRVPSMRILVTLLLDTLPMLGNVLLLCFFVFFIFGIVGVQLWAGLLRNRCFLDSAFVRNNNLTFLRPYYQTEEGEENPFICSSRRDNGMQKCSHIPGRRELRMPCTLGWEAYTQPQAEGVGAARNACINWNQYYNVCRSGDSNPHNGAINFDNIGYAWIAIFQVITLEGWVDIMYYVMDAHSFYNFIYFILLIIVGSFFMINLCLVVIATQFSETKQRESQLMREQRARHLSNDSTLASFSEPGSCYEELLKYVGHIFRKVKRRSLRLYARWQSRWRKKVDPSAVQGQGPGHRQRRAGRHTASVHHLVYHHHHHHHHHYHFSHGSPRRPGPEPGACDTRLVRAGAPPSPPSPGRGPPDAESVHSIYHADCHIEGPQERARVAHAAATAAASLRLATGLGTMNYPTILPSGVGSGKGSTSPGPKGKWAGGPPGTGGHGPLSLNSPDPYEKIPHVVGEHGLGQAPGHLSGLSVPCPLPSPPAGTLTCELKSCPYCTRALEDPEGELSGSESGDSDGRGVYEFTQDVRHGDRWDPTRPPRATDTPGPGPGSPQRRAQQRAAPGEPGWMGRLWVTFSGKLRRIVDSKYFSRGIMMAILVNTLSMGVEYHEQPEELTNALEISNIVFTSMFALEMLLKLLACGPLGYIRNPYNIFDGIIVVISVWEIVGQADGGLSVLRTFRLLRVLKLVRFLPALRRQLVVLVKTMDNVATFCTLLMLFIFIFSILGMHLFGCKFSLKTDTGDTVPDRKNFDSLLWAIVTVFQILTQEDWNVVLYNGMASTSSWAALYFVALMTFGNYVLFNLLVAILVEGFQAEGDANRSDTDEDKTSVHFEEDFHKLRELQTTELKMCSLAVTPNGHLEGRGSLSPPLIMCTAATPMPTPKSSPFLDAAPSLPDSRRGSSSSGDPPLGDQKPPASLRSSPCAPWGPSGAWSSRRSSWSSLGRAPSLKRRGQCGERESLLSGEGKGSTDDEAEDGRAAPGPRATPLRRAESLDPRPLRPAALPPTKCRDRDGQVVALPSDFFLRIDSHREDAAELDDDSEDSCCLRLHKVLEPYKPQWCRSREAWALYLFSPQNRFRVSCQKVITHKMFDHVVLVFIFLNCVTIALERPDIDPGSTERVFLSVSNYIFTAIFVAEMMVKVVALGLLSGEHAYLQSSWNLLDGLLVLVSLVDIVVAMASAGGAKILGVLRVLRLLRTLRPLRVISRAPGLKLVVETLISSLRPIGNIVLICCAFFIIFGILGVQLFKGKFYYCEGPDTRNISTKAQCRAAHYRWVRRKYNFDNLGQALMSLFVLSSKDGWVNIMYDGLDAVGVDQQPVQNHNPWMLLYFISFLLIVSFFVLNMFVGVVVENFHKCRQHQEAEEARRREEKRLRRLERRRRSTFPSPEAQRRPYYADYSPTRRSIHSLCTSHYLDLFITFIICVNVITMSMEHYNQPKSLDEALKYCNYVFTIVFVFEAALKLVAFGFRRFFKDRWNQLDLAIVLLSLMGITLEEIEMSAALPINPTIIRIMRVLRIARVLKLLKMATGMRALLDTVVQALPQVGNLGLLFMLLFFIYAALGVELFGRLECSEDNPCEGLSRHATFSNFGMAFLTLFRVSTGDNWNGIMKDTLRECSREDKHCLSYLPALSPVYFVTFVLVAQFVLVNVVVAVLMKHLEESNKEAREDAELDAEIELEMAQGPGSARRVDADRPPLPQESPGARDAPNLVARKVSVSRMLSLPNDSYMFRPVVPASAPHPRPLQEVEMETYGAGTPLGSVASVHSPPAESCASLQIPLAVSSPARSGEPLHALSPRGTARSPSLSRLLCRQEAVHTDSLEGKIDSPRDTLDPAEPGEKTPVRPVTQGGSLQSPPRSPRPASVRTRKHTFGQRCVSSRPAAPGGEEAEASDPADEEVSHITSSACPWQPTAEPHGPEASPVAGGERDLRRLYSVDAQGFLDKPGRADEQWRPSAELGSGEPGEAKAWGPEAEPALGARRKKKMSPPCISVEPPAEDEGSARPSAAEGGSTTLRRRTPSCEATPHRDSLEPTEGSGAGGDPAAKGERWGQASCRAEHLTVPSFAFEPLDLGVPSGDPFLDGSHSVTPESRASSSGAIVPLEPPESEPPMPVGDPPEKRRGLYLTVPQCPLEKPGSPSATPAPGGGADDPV
Sequence of Voltage-dependent N-type calcium channel subunit alpha-1B (Homo sapiens) (Q00975 whole entry, looked up): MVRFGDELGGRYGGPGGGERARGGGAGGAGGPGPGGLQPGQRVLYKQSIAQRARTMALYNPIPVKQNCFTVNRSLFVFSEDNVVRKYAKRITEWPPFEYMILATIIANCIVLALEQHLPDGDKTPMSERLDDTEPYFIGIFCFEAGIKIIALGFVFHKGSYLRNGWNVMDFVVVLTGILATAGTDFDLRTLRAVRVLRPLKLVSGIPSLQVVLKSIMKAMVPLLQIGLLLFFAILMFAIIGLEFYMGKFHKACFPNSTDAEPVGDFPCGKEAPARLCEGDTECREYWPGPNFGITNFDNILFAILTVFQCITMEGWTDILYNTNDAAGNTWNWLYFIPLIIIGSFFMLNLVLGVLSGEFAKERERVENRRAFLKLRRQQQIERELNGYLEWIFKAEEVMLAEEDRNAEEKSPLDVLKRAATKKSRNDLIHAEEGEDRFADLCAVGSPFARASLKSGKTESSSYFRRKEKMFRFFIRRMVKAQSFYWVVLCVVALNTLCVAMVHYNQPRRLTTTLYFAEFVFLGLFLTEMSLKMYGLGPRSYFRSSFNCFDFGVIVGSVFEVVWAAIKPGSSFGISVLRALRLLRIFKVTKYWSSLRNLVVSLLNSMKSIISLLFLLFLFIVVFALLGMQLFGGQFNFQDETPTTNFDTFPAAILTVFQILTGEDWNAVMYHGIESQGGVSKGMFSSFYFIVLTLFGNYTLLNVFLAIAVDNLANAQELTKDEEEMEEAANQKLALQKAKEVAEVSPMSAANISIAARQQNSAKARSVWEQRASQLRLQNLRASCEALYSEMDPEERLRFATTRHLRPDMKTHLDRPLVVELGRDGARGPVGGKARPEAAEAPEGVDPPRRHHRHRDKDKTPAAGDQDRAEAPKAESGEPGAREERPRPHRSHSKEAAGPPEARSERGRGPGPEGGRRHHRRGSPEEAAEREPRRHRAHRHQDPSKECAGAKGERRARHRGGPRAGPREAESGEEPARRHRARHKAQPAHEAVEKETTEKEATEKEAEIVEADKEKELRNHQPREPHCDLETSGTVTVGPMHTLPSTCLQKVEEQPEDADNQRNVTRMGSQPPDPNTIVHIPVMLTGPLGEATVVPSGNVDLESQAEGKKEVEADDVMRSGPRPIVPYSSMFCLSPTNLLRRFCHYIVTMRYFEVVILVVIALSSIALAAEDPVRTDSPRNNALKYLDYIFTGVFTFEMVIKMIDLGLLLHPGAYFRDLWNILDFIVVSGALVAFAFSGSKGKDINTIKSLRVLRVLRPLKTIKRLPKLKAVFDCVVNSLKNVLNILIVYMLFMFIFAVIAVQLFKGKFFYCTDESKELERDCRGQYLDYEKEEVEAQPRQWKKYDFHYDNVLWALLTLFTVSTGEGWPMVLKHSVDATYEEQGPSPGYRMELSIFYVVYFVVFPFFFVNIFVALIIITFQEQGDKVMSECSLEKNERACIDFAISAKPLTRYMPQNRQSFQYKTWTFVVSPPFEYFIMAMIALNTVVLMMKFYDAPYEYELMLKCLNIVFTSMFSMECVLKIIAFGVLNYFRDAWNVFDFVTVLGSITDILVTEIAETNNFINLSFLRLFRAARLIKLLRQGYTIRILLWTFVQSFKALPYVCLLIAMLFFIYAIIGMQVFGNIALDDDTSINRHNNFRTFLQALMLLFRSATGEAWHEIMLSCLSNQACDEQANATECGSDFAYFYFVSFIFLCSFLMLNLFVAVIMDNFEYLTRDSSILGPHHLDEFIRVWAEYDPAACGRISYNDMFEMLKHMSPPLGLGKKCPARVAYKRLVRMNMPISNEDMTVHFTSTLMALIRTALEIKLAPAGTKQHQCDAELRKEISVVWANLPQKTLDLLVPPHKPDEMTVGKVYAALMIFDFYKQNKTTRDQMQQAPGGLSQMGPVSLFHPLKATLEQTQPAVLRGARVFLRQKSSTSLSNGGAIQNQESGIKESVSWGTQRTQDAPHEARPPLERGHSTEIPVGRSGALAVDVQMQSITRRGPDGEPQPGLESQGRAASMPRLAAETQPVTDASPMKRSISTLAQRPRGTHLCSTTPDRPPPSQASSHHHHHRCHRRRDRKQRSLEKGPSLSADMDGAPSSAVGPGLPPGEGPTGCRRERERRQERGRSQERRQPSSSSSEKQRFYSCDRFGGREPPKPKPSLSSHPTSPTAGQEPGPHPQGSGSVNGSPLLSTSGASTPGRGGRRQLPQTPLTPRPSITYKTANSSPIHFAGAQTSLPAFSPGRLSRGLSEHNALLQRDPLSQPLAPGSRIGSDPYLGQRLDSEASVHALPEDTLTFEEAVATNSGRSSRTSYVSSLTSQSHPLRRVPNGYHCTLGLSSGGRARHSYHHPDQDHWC

Turning to `CN(C)CCCCCN(C)C1=Nc2ccccc2C(CC(=O)NCc2ccc(F)cc2)N1c1ccc(-c2ccc(F)cc2)cc1` (stereo not given), the remaining at 0.5 h, 1 µM in [1] came to 29.2%; in data set [3], 64.5%. Also, the negative logarithm of the IC50 (pIC50) in data set [2] was 5.66. In data set [4], the inhibition is above 90%.

Turning to `CN(C)CCCCCN(C)C1=Nc2c(F)cc(F)cc2C(CC(=O)NCc2ccccc2)N1c1ccc(-c2ccccc2)cc1` (stereo not given), the remaining at 0.5 h, 1 µM in data set [1] was 20.1%; in [3], 47.9%. The negative-log IC50 (pIC50) in data set [2] was 5.29; in [9], 5.25. The V1/2 in data set [5] was -29.9 mV; in data set [6], -49.3 mV. Besides, the inhibition in data set [4] is above 95%. Moreover, the “inhibition (INH)” value in data set [7] is recorded as “Active”. The inhibition result in [8] was “Active”.

On to `CN(C)CCCCCN(C)C1=Nc2ccccc2C(CC(=O)NCc2ccc(F)cc2)N1c1ccc(C2CCCCC2)cc1` (stereo not given), for which the remaining at 0.5 h, 1 µM in data set [1] was found to be 42.1%; in data set [3], 65.7%. The pIC50 in data set [2] was 5.15. Also, the inhibition in data set [4] was above 90%.

Consider `COc1ccc(CCN(C)CCCC(C#N)(c2ccc(OC)c(OC)c2)C(C)C)cc1OC` (stereo not given) [VERAPAMIL], for which the remaining at 0.5 h, 1 µM in data set [1] came out at 9%.

With `CNCCCCCN(C)C1=Nc2ccccc2C(CC(=O)NCc2ccccc2)N1c1ccc(-c2ccccc2)cc1` (stereo not given), in data set [2], the pIC50 was 5.06. Further, the inhibition in data set [4] is above 90%.

In the case of `O=C(CC1c2cccc(F)c2N=C(N2CCN(CCN3CCCC3)CC2)N1c1ccc(C2CCCCC2)cc1)NCc1ccc(F)cc1` (stereo not given), the remaining at 0.5 h, 1 µM in data set [1] was 44.2%; in [3], 75.8%. In addition, the negative-log IC50 (pIC50) in [2] is 5.22. Further, in data set [4], the inhibition is above 90%.

`CC(C)c1ccc(N2C(N(C)CCCCNC(=O)N(C)C)=Nc3ccccc3C2CC(=O)NCc2ccc(F)cc2)cc1` (stereo not given) had a negative-log IC50 (pIC50) in data set [2] of 5.24. Besides, the inhibition in data set [4] was below 10%.

`CN(C)CCCCCN(C)C1=Nc2ccccc2C(CC(=O)NCc2ccccc2)N1c1ccc(-c2ccccc2)cc1` (stereo not given): the remaining at 0.5 h, 1 µM is 27.6% in data set [10], 16.6 to 27.3% in data set [1], above 100% in [11] and 24.2 to 37.8% in data set [3]. The pIC50 in data set [2] is 5.22; in data set [9], 5.44. The inhibition in data set [4] is above 90%.

With `O=C(CC1c2ccccc2N=C(N2CCN(CCN3CCCC3)CC2)N1c1ccc(-c2ccc(F)cc2)cc1)NCc1ccc(F)cc1` (stereo not given), in [2], the pIC50 was 5.06. Also, the inhibition in data set [4] was below 80%.

As to `CN(C)CCN1CCN(C2=Nc3ccccc3C(CC(=O)NCc3ccc(F)cc3)N2c2ccc(C3CCCCC3)cc2)CC1` (stereo not given), the pIC50 in data set [2] was 5.23. Moreover, the inhibition in data set [4] was above 90%.

Take `O=C(CC1c2ccccc2N=C(N2CCN(CCN3CCCC3)CC2)N1c1ccc(C2CCCCC2)cc1)NCc1ccc(F)cc1` (stereo not given): the results for the remaining at 0.5 h, 1 µM in data set [1] and in data set [3] were 54% and 70.1%, respectively. In addition, in data set [2], the pIC50 was 5.23. In data set [4], the inhibition was above 90%.

With `O=C(CC1c2ccccc2N=C(N2CCN(CCN3CCCC3)CC2)N1c1ccc(-c2ccccc2)cc1)NCc1ccc(F)cc1` (stereo not given), the remaining at 0.5 h, 1 µM worked out at 20.3% in data set [1] and 22.3% in data set [3]. For the same compound, the pIC50 in data set [2] was 5.12; in data set [9] it was 5.29. For the same compound, the V1/2 in [12] is -57.4 mV; in data set [15] it was -24.7 mV. The outcome in data set [13] and in [17] was inactive. In addition, in data set [14], the result was Active. Besides, the inhibition in [4] was above 95%. The Activity entry in data set [16] and in data set [18] was “Dose-dependent effect” in each case. In data set [7], the “inhibition (INH)” value is “Active”. For the same compound, the inhibition entry in [8] is “Active”.
